ALR H2O2 inh: inhibitors of human sulfhydryl oxidase ALR. P55789. purified ALR, DTT oxidation, H2O2 HRP-luminol luminescence. inhibition, % (no concentration beside the values). 290,000 tested, 3.8% active. AID 485317;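 active = mean replicate inhibition above about 79%, with every replicate also reaching it, limit read from the data; inconclusive = only one of the two criteria met; inactive = mean below limit and not every replicate reaching it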
Target sequence (P55789 whole entry, looked up): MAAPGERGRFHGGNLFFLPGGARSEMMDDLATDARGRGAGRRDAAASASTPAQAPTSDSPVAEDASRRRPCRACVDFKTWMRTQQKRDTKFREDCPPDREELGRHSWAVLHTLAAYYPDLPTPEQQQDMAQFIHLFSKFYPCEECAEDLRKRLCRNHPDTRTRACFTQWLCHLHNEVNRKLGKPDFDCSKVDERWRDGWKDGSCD
UCH37 inh: blocks the human deubiquitinase UCH37 | Q9Y5K5 | purified proteasome/UCH37, Ub-AMC cleavage fluorescence | inhibition, % (test concentration not listed) | 330,000 tested, 0.33% active | AID 588478;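 active = mean inhibition over replicate wells above about 20%, limit read from the data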;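 also: 0% = compound-free wells with enzyme and 100% = wells lacking proteasome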
Target sequence (Q9Y5K5 whole entry, looked up): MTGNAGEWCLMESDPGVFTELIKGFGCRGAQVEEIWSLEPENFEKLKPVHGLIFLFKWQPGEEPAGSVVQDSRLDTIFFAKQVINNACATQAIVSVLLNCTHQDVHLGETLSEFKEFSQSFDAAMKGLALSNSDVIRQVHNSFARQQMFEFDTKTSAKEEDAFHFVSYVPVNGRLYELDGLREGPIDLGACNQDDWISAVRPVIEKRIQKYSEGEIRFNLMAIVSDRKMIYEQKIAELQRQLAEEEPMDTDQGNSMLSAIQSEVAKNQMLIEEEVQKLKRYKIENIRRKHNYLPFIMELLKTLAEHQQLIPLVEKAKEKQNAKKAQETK
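Material: human UCH37 enzyme supplied as purified proteasome complex / Amount: 0.15 nM proteasome as dispensed / Buffer or medium: pH 7.4 Tris-HCl (50 mM) with ovalbumin, ATP-MgCl2, DTT / Times: preincubation 30 min, reaction 25 min, room temperature / Technique: AMC fluorescence from Ub-AMC cleavage, excitation 355 nm, emission 460 nm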
ATG4B inhibitor: inhibitors of human ATG4B cysteine protease; inhibition, % at 8.33 µM; 340,000 tested, 0.51% active; Q9Y4P1; ATG4B cleavage of LC3-PLA2, NBD-HPC fluorescence, 1 h; in the data active = inhibition above about 40%
Calb FLC: C. albicans growth modulation with fluconazole; C. albicans CaCi-2 (fluconazole-resistant clinical isolate) + fluconazole, Alamar Blue growth, 48 h; 300,000 tested, 0.57% active; growth inhibition, % (no concentration beside the values); AID 1979;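 active = growth inhibition above about 58% in most replicates, limit read from the data, passing the limit was not always enough; inconclusive = exactly half the replicates above a set limit; inactive = most replicates below a set limit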;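 also: all wells also contain fluconazole at 8 µg/ml as a sub-toxic cotreatment; 0% = median of DMSO wells and 100% = median of geldanamycin control wells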
NALP1 inh: blocks the NALP1 inflammasome reconstituted in yeast; S. cerevisiae NALP1/ASC/caspase-1 growth, X-gal OD620, 72 h; inhibition, % at 10 µM; 280,000 tested, 0.61% active; in the data active = inhibition mostly above about 24%, no sharp cut-off; inactive = mostly below about 32%
NLRP3 yeast inh: NALP3 inhibition in yeast; Yeast reconstituted NLRP3/ASC/caspase-1, beta-gal luminescence, 24 h; AID 2825; 330,000 tested, 0.39% active; inhibition, % at 10 µM;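 active = inhibition of 50% or more; inactive = inhibition below 50%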;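 also: plate controls were induced DMSO wells for no effect and uninduced yeast grown without galactose for full effect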
The depositor's hits bear a star; ? = inconclusive; . = no result shown. An excerpt weighted towards active compounds, which were near 4.8% of everything screened.

SMILES	ALR H2O2 inh	UCH37 inh	ATG4B inhibitor	Calb FLC	NALP1 inh	NLRP3 yeast inh
CC(C)(ONC(=O)Nc1ccccc1Cl)C(=O)O	-4	5	-7	3	30*	7
Cc1[nH][nH]c(=O)c1C=NN1CCOCC1	.	5	.	.	.	.
O=C1CCc2cc(S(=O)(=O)NC(Cc3ccccc3)C(=O)NC3CCCC3)ccc2N1 (centres undefined)	84*	4	-2	-6	-12	9
O=C(N/N=C/c1ccc(O)c(O)c1O)/C(=C/c1ccc([N+](=O)[O-])cc1)NC(=O)c1ccccc1	91*	.	10	104*	9	3
Cc1ccc(Cn2ccsc2=NC(=O)CCl)cc1	97*	0	-3	-30	-10	6
O=C(c1cc2ccccc2o1)N1CCN(C/C=C/c2ccccc2)CC1	0	-2	-6	0	44*	40
Cc1cc(C)n(CCC(=O)NN=Cc2ccc(O)cc2)n1	.	2	.	.	.	.
C=C(C)C1CC=C(C)C(=NNC(=S)Nc2ccccc2)C1 (centres undefined)	.	2	.	.	.	.
Cn1c(=O)c2c(ncn2CC(=O)NN=Cc2c[nH]c3ccccc23)n(C)c1=O	.	4	.	.	.	.
O=C(c1ccc2c(c1)OCO2)N1CCC2(CC1)Oc1ccc(F)cc1C(=O)C21CC(c2ccccc2)=NO1 (centres undefined)	2	2	8	77*	7	-5
O=C(c1cccc(Cl)c1)C1CCCN(Cc2ccc(N3CCNC3=O)cc2)C1 (centres undefined)	96*	5	15	-45	2	19
Fc1ccccc1COc1ccccc1C=NNc1nc(N2CCCC2)nc(N2CCCC2)n1	.	1	.	.	.	.
O=C(NN=Cc1c[nH]c2ccccc12)c1ccc(Cl)cc1	.	0	.	.	.	.
Cc1ccc(C=NNc2ccc(C(=O)O)cc2)o1	.	15	.	.	.	.
O=C(C[n+]1cc(-c2ccccc2)n2c1CCC2)Nc1nc(-c2ccccc2)cs1	-10	1	-18	-37	1	-3
Cc1ccc(NC2CCCN(C(=O)c3cn(C)c4ccccc34)C2)cc1C (centres undefined)	92*	2	21	3	8	5
O=C(O)c1cccc(Nc2ncnc3c2cnn3-c2ccccc2)c1	-3	1	-5	-6	9	12
Clc1nc2ccccc2cc1C=NNc1nc2ccccc2[nH]1	.	3	.	.	.	.
Cc1oc(-c2ccccc2Cl)nc1CSCC(=O)NC1CCCC1	.	3	-14	-18	-3	9
CC(=O)Nc1ccc(S(=O)(=O)Oc2ccc(C=N/N=C3/NC(=O)C(CC(=O)O)S3)cc2)cc1 (centres undefined)	.	13	.	.	.	.
COC(=O)C(=NNc1ccc(Cl)cc1)Sc1nnc(-c2ccc(OC)cc2)n1C	.	2	.	.	.	.
CCC(c1nnnn1C1CCCC1)N1CCN(c2ccccc2)CC1 (centres undefined)	99*	4	0	-16	2	18
O=C(CCC(=O)Nc1ccc(F)cc1)NN=Cc1ccc(O)cc1O	.	-12	.	.	.	.
CCCn1c(NCc2cc(OC)ccc2OC)nc2ccccc21	89*	5	-2	-2	7	0
Cc1ccc2[nH]c3c(c2c1)CCc1cn[nH]c1-3	99*	-16	-7	32	10	-12
SMILES	ALR H2O2 inh	UCH37 inh	ATG4B inhibitor	Calb FLC	NALP1 inh	NLRP3 yeast inh
C=CCON=CC1=C(O)C(C(=O)OC)C(C)(C)CC1=O (centres undefined)	.	4	.	.	.	.
COc1ccc2c(c1)-c1nc(N=Cc3ccc(O)cc3)sc1CC2	.	2	.	.	.	.
O=C(CN1CCN(c2ccc(F)cc2)CC1)NCc1ccc(F)cc1	.	5	0	-4	-5	15
O=C(O)CCN1C(=O)/C(=C\c2ccc(OCc3ccccc3)c(OCc3ccccc3)c2)SC1=S	-9	12	18	-14	10	2
CCC(c1nnc(SCC(=O)Nc2ccc(N3CCOCC3)cc2)n1Cc1ccccc1)N(C)C (centres undefined)	98*	0	-7	-3	.	6
CC(NC(=O)Cc1cccs1)C(c1cccs1)N1CCN(c2ccccc2F)CC1 (centres undefined)	-6	1	2	-11	3	-1
CC(=NNc1nc(N)cc(Cl)n1)c1ccc(Cl)c(Cl)c1	.	-5	.	.	.	.
Cc1ccc(C(=O)N(Cc2sccc2C)C2CCS(=O)(=O)C2)cc1 (centres undefined)	-4	3	2	1	7	17
O=C(CSCc1ccccc1)N1CCN(S(=O)(=O)c2ccc(F)cc2)CC1	0	5	-4	4	5	17
CNCCCOc1ccc2c(c1)CCC2	-12	.	7	3	3	14
CC(=NNC(=O)c1c(Br)cnn1C)c1ccc(NC(=O)c2ccc(F)cc2)cc1	.	3	.	.	.	.
Cc1cc(C)c(C)c(OCC(=O)N2CCOCC2)c1	2	6	-13	-6	44*	13
c1ccc(NCc2ccncc2)cc1	4	1	2	1	-2	18
CCNc1ccc(N=Nc2c(C)n(C)n(-c3ccccc3)c2=O)cc1	99*	16	0	-2	-3	13
CCc1c(C)nc2c(C#N)c[nH]n2c1=O	98*	-1	-8	-2	13	7
CCS(=O)(=O)N1CCC(C(=O)NCc2cc(OC)ccc2OC)CC1	-3	0	0	26	41*	5
Cc1ccc(C2C(C(=O)c3cc4ccccc4o3)=C(O)C(=O)N2c2cc(C)on2)cc1 (centres undefined)	98*	.	-8	25	22	-8
c1ccc(CCNc2c3c(nc4ncnn24)CCC3)cc1	-4	6	2	0	25*	-11
COc1ccc(C2c3[nH]c4ccccc4c3C[C@H]3C(=O)N(CCCO)CC(=O)N23)c(OC)c1 (some centres undefined)	99*	2	-2	3	0	7
O=C1C2C(C(=O)N1N=Cc1cccc([N+](=O)[O-])c1)C1C=CC2C12CC2 (centres undefined)	.	4	.	.	.	.
O=C(O)CCC(=O)NCCn1c(-c2ccccc2)csc1=Nc1ccccc1	92*	1	0	-5	1	8
O=C(NN=Cc1c[nH]c2ccc(Br)cc12)C1CC1	.	7	.	.	.	.
O=c1c(OC2OC(CO)C(O)C(O)C2OC2OC(CO)C(O)C(O)C2O)c(-c2ccc(O)cc2)oc2cc(O)cc(O)c12 (centres undefined)	23	9	-15	.	7	7
C/C(=N\Nc1ccc(F)cc1F)c1ccc(N2CCOCC2)cc1	40	.	-2	104*	-5	11
CC(C)c1ccc(NC2CCCN(C(=O)CCN3CCCC3=O)C2)cc1 (centres undefined)	78*	1	6	-3	16	5
O=[N+]([O-])c1ccc(S(=O)(=O)NN=Cc2ccsc2)cc1	.	9	.	.	.	.
Cc1ccc2[nH]c(C(=O)NN=Cc3ccccc3C(=O)O)c(-c3ccccc3)c2c1	.	11	.	.	.	.
CCC(C)c1c(O)nc(SCC(=O)N2CCCCCC2)[nH]c1=O (centres undefined)	97*	6	-2	3	3	7
Cc1ccc(CNC(=O)CCc2nc(-c3cccs3)no2)cc1	-6	2	12	-16	6	35
COCCCNC(=O)c1c(N)n(N=Cc2cccs2)c2nc3ccccc3nc12	.	-391	.	.	.	.

Screens as filed in PubChem.
